In ChEMBL document CHEMBL2429791, “Preparation of asymmetric urea derivatives that target prostate-specific membrane antigen for SPECT imaging” (J Med Chem, 2013):

How the values were obtained:
Format in all cases: ADME, organism-based
[1] = test system: Nucleic Acid; assay: Ratio of drug level in human PC3 cells xenografted in C.B.-17/Icr +/+ Jcl mouse to muscle of C.B.-17/Icr +/+ Jcl mouse xenografted with human LNCAP and PC3 cells at 25.9 MBq, iv after 2 mins; conditions: in vivo
Procedure, shortened: (§1)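 Mice (22–24 g) carried PC-3 (right shoulder) and LNCaP (left shoulder) tumors, raised by injecting 1–5 × 10⁶ cells in 1:1 PBS/Matrigel and used at about 5–10 mm diameter. [¹²⁵I]-tracer was given via the tail vein, n=4 per time point, and mice were decapitated at 2 min, 30 min, 1, 3 or 6 h. Tissues were weighed and γ-counted as %ID/g. Tumor/blood and tumor/muscle ratios were taken from %ID/g, mean ± SD.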

[2] = test system: Intestine; assay: Biodistribution in intestine of C.B.-17/Icr +/+ Jcl mouse xenografted with human LNCAP and PC3 cells at 25.9 MBq, iv after 3 hrs; conditions: in vivo
Procedure, shortened: (§2)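 ¹²⁵I-labelled tracer given iv by tail vein to mice (22–24 g) bearing LNCaP (left shoulder) and PC-3 (right shoulder) xenografts of about 5–10 mm, grown from 1–5 × 10⁶ cells in 1:1 Matrigel. n=4 per time point; decapitated at 2 min, 30 min, 1, 3, 6 h. Tissues weighed and counted; uptake as %ID/g, mean ± SD.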

[3] = test system: Kidney; assay: Biodistribution in kidney of C.B.-17/Icr +/+ Jcl mouse xenografted with human LNCAP and PC3 cells at 25.9 MBq, iv after 30 mins; conditions: in vivo, 0.5 h; procedure, shortened: as §2
[4] = test system: Kidney; assay: Biodistribution in kidney of C.B.-17/Icr […] Jcl mouse xenografted with human LNCAP and PC3 cells at 25.9 MBq, iv after 2 mins; conditions: in vivo; procedure, shortened: as §2
[5] = test system: Blood; assay: Biodistribution in blood of C.B.-17/Icr +/+ Jcl mouse xenografted with human LNCAP and PC3 cells at 25.9 MBq, iv after 30 mins; conditions: in vivo, 0.5 h; procedure, shortened: as §2
[6] = test system: Heart; assay: Biodistribution in heart of C.B.-17/Icr +/+ Jcl mouse xenografted with human LNCAP and PC3 cells at 25.9 MBq, iv after 1 hr; conditions: in vivo; procedure, shortened: as §2
[7] = test system: Thyroid gland; assay: Biodistribution in thyroid of C.B.-17/Icr +/+ Jcl mouse xenografted with human LNCAP and PC3 cells at 25.9 MBq, iv after 1 hr; conditions: in vivo
Procedure, shortened: (§3)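 Radioiodinated (¹²⁵I) tracer given by tail-vein injection to mice bearing LNCaP (left shoulder) and PC-3 (right shoulder) xenografts, 22–24 g, grown to about 5–10 mm. Groups of n=4 were decapitated at 2 min, 30 min, 1 h, 3 h or 6 h. Tissues were weighed and counted, and uptake was expressed as %ID/g (mean ± SD).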

[8] = Ratio of drug level in human PC3 cells xenografted in C.B.-17/Icr +/+ Jcl mouse to blood of C.B.-17/Icr +/+ Jcl mouse xenografted with human LNCAP and PC3 cells at 25.9 MBq, iv after 1 hr; conditions: PC3 tumour xenograft relative to blood; procedure, shortened: as §1
[9] = test system: Blood; assay: Biodistribution in blood of C.B.-17/Icr +/+ Jcl mouse xenografted with human LNCAP and PC3 cells at 25.9 MBq, iv after 2 mins; conditions: in vivo; procedure, shortened: as §2
[10] = test system: Blood; assay: Biodistribution in blood of C.B.-17/Icr +/+ Jcl mouse xenografted with human LNCAP and PC3 cells at 25.9 MBq, iv after 1 hr; conditions: in vivo; procedure, shortened: as §2
[11] = test system: Spleen; assay: Biodistribution in spleen of C.B.-17/Icr +/+ Jcl mouse xenografted with human LNCAP and PC3 cells at 25.9 MBq, iv after 3 hrs; conditions: in vivo; procedure, shortened: as §3
[12] = test system: Thyroid gland; assay: Biodistribution in thyroid of C.B.-17/Icr +/+ Jcl mouse xenografted with human LNCAP and PC3 cells at 25.9 MBq, iv after 3 hrs; conditions: in vivo; procedure, shortened: as §3
[13] = test system: Stomach; assay: Biodistribution in stomach of C.B.-17/Icr +/+ Jcl mouse xenografted with human LNCAP and PC3 cells at 25.9 MBq, iv after 2 mins; conditions: in vivo; procedure, shortened: as §3
[14] = test system: Stomach; assay: Biodistribution in stomach of C.B.-17/Icr +/+ Jcl mouse xenografted with human LNCAP and PC3 cells at 25.9 MBq, iv after 30 mins; conditions: in vivo, 0.5 h; procedure, shortened: as §3
[15] = test system: Spleen; assay: Biodistribution in spleen of C.B.-17/Icr scid/scid Jcl mouse xenografted with human LNCAP and PC3 cells at 25.9 MBq, iv after 30 mins in presence of 2-PMPA; conditions: in vivo, 0.5 h
Procedure, shortened: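 Blocking study: the ¹²⁵I tracer was coinjected via the tail vein with 2-PMPA (50 mg/kg) into LNCaP/PC-3 tumor-bearing mice, 22–24 g. Mice were decapitated 30 min after injection. Tissues were weighed and counted, giving %ID/g.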

[16] = test system: LNCaP; assay: Biodistribution in LNCAP cells in C.B.-17/Icr +/+ Jcl mouse xenografted with human LNCAP and PC3 cells at 25.9 MBq, iv after 2 mins; conditions: in vivo; procedure, shortened: as §2
[17] = Ratio of drug level in human LNCAP cells xenografted in C.B.-17/Icr +/+ Jcl mouse to blood of C.B.-17/Icr +/+ Jcl mouse xenografted with human LNCAP and PC3 cells at 25.9 MBq, iv after 30 mins; conditions: LNCAP tumour xenograft relative to blood
Procedure, shortened: (§4)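 Tumor-to-blood and tumor-to-muscle ratios were calculated from %ID/g values in ¹²⁵I-tracer biodistribution in LNCaP/PC-3 xenografted mice. Tail-vein dosing, n=4 per time point, sacrifice at 2 min, 30 min, 1, 3 or 6 h.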

[18] = test system: Nucleic Acid; assay: Ratio of drug level in human PC3 cells xenografted in C.B.-17/Icr +/+ Jcl mouse to muscle of C.B.-17/Icr +/+ Jcl mouse xenografted with human LNCAP and PC3 cells at 25.9 MBq, iv after 30 mins; conditions: in vivo, 0.5 h; procedure, shortened: as §1
[19] = test system: Thyroid gland; assay: Biodistribution in thyroid of C.B.-17/Icr +/+ Jcl mouse xenografted with human LNCAP and PC3 cells at 25.9 MBq, iv after 30 mins; conditions: in vivo, 0.5 h; procedure, shortened: as §3
[20] = test system: Thyroid gland; assay: Biodistribution in thyroid of C.B.-17/Icr +/+ Jcl mouse xenografted with human LNCAP and PC3 cells at 25.9 MBq, iv after 6 hrs; conditions: in vivo; procedure, shortened: as §3
[21] = test system: Nucleic Acid; assay: Ratio of drug level in human LNCAP cells to human PC3 cells xenografted in C.B.-17/Icr […] Jcl mouse at 25.9 MBq, iv after 2 mins; conditions: in vivo
[22] = Ratio of drug level in human LNCAP cells xenografted in C.B.-17/Icr +/+ Jcl mouse to blood of C.B.-17/Icr +/+ Jcl mouse xenografted with human LNCAP and PC3 cells at 25.9 MBq, iv after 6 hrs; conditions: LNCAP tumour xenograft relative to blood; procedure, shortened: as §4
[23] = test system: Stomach; assay: Biodistribution in stomach of C.B.-17/Icr +/+ Jcl mouse xenografted with human LNCAP and PC3 cells at 25.9 MBq, iv after 3 hrs; conditions: in vivo; procedure, shortened: as §3
[24] = test system: Thyroid gland; assay: Biodistribution in thyroid of C.B.-17/Icr +/+ Jcl mouse xenografted with human LNCAP and PC3 cells at 25.9 MBq, iv after 2 mins; conditions: in vivo; procedure, shortened: as §3
[25] = Ratio of drug level in human PC3 cells xenografted in C.B.-17/Icr +/+ Jcl mouse to blood of C.B.-17/Icr +/+ Jcl mouse xenografted with human LNCAP and PC3 cells at 25.9 MBq, iv after 6 hrs; conditions: PC3 tumour xenograft relative to blood; procedure, shortened: as §1

Ratio [1]: 1.9 | Drug uptake [2]: 5.8 % ID/g | Drug uptake [3]: 88.8 % ID/g | Drug uptake [4]: 68.1 % ID/g | Drug uptake [5]: 1.3 % ID/g | Drug uptake [6]: 1.3 % ID/g | Drug uptake [7]: 0.01 %ID | Kp at 1 h [8]: 0.7 | Drug uptake [9]: 7.4 % ID/g | Drug uptake [10]: 1 % ID/g | Drug uptake [11]: 16.1 % ID/g | Drug uptake [12]: 0.01 %ID | Drug uptake [13]: 0.7 %ID/g | Drug uptake [14]: 2.2 %ID | Drug uptake [15]: Not Active | Drug uptake [16]: 4.2 % ID/g | Kp at 0.5 h [17]: 7.2 | Ratio [18]: 1.6 | Drug uptake [19]: 0 %ID | Drug uptake [20]: 0.02 %ID | Ratio [21]: 1.5 | Kp at 6 h [22]: 13.3 | Drug uptake [23]: 1 %ID | Drug uptake [24]: 0.02 %ID | Kp at 6 h [25]: 0.4
Compound: O=C(O)CC[C@H](NC(=O)N[C@@H](CSC1CC(=O)N(CCCC[C@H](NC(=O)CNC(=O)c2cccc([125I])c2)C(=O)O)C1=O)C(=O)O)C(=O)O (stereo not given in full)
